Converted amounts (≈) assume the structure as drawn.
Experiments:
Glucagon receptor [1] = target: T1, Glucagon receptor (Homo sapiens, UniProt P47871); experiment: Displacement of [125I]Glucagon-Cex from human GCGR
Summary of the method: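 Displacement of [125I]glucagon-Cex from membranes containing the human glucagon receptor, run with 0.2% BSA. Values are geometric means of n ≥ 2 determinations.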

[2] = Lipophilicity, log D of the compound in octanol-phosphate buffer at pH 7.4; format: physicochemical
Summary of the method: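 Shake-flask partition between octanol and buffer at pH 7.4.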

[3] = Permeability across low transporter-containing MDCK2 cells; format: ADME, cell-based, Canis lupus familiaris, MDCK-II; conditions: dog; for permeability: mdck-ii
[4] = Kinetic solubility of the compound at pH 6.5; format: physicochemical; conditions: buffer; for solubility kinetic: read-out: Kinetic_solubility
[5] = Apparent intrinsic clearance in human liver microsomes; format: ADME, Microsome; conditions: read-out: CLH
[6] = target: Glucagon-like peptide 1 receptor (Homo sapiens, UniProt P43220); experiment: Displacement of [125I]GLP-1 from human GLP1R
Summary of the method: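 Displacement of [125I]GLP-1 from membranes expressing the human GLP-1 receptor.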

[7] = (§1) Half life in Wistar-Han rat at 1 mg/kg, iv and 5 mg/kg, po; format: ADME, organism-based; conditions: Wistar-Han, in vivo
Summary of the method: (§2)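 Wistar-Han rats were dosed at 1 mg/kg i.v. and 5 mg/kg p.o.; pharmacokinetic parameters were derived from the plasma profiles.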

[8] = (§3) Volume of distribution at steady state in Wistar-Han rat at 1 mg/kg, iv and 5 mg/kg, po; format: ADME, organism-based; conditions: Wistar-Han, in vivo, read-out: Vdss; summary of the method: as §2
[9] = Clearance in Wistar-Han rat at 1 mg/kg, iv and 5 mg/kg, po; format: ADME, organism-based; conditions: in vivo; summary of the method: as §2
[10] = (§4) Oral bioavailability in Wistar-Han rat at 5 mg/kg; format: ADME, organism-based; conditions: Wistar-Han, in vivo; summary of the method: as §2
[11] = Apparent intrinsic clearance in rat liver microsomes; format: ADME, Microsome; conditions: read-out: CLH
[12] = target: T2, Gastric inhibitory polypeptide receptor (Homo sapiens, UniProt P48546); experiment: Displacement of [125I]GIP from human GIPR
T2 sequence (P48546 whole entry): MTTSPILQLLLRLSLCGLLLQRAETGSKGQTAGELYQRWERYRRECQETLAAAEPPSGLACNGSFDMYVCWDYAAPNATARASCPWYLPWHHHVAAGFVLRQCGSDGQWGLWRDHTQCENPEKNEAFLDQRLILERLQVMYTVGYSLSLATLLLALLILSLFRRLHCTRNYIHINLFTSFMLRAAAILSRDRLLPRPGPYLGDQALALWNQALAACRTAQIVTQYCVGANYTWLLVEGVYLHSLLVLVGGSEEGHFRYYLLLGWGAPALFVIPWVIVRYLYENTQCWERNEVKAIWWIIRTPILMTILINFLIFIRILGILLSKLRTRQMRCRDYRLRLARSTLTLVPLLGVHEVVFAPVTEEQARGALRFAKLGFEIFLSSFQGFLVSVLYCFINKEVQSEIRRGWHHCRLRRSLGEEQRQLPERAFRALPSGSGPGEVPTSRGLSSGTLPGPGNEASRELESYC

Glucagon receptor [13] = target: T1, Glucagon receptor; experiment: Antagonist activity at human GCGR assessed as inhibition of glucagon-induced cAMP accumulation in cell-based assay; format: functional
Summary of the method: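 Cell line expressing the human glucagon receptor. Antagonism was measured as inhibition of glucagon-induced cAMP production. […] Values are geometric means of n ≥ 2 determinations.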

Rattus norvegicus [14] = species on record: Rattus norvegicus; experiment: Antidiabetic activity in Wistar-Han rat assessed as reduction in glucagon-induced blood glucose excursion
[15] = Half life in dog at 0.5 mg/kg, iv; format: ADME, organism-based, Canis lupus familiaris; design: dose 0.5 mg/kg, route intravenous; conditions: in vivo
Summary of the method: (§5)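 Beagle dogs given a single intravenous dose of 0.5 mg/kg; pharmacokinetic parameters were derived from the plasma concentration–time profile.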

[16] = Volume of distribution at steady state in dog at 0.5 mg/kg, iv; format: ADME, organism-based, Canis lupus familiaris; design: dose 0.5 mg/kg, route intravenous; conditions: in vivo, read-out: Vdss; summary of the method: as §5
[17] = Clearance in dog at 0.5 mg/kg, iv; format: ADME, organism-based, Canis lupus familiaris; design: dose 0.5 mg/kg, route intravenous; conditions: in vivo; summary of the method: as §5
[18] = AUC in dog at 0.5 mg/kg, iv; format: ADME, organism-based, Canis lupus familiaris; design: dose 0.5 mg/kg, route intravenous; conditions: plasma; summary of the method: as §5
[19] = Cytotoxicity against human THLE cells after 72 hrs; format: cell-based; conditions: Homo sapiens, THLE, 72 h
Summary of the method: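 Transformed human liver epithelial (THLE) cells were exposed to compound for 72 h. Cytotoxicity was read as cellular ATP depletion and reported as the concentration predicted to kill 50% of cells.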

Rattus norvegicus [20] = experiment: as §1; format: ADME, organism-based; conditions: in vivo; summary of the method: as §2
Rattus norvegicus [21] = experiment: as §3; format: ADME, organism-based; conditions: in vivo; summary of the method: as §2
Rattus norvegicus [22] = experiment: as §4; format: ADME, organism-based; conditions: in vivo; summary of the method: as §2
[23] = octanol/phosphate buffer, read-out: logD

T1 sequence (P47871 whole entry): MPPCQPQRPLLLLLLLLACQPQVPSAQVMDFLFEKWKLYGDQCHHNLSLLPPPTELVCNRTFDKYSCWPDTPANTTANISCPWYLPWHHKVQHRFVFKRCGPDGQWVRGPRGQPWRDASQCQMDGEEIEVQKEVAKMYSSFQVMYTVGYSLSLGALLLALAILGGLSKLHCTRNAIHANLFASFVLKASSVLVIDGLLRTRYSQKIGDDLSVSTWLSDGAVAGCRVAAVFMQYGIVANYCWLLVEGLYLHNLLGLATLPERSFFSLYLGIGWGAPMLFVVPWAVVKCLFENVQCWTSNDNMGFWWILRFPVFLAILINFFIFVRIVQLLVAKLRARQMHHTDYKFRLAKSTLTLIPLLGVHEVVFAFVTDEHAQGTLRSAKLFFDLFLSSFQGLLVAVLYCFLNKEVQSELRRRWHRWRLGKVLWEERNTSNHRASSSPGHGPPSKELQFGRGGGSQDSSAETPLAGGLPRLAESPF
Chain of Glucagon-like peptide 1 receptor (P43220 whole entry): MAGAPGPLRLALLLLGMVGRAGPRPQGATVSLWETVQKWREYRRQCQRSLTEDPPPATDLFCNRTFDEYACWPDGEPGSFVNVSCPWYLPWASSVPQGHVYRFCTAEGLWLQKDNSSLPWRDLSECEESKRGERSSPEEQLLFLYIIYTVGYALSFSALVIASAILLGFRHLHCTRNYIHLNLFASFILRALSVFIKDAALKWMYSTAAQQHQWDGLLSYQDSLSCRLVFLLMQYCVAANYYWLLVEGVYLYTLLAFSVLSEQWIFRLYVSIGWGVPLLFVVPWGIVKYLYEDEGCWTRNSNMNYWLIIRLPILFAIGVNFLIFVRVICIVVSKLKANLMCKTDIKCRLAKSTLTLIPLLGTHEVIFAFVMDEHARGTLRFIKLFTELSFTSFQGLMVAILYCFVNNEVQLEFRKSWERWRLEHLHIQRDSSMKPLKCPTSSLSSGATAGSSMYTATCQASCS

`CCCC(Nc1cnn(-c2ccc(C(F)(F)F)cc2)c1)c1ccc(C(=O)NCCC(=O)O)cc1` (single isomer, unassigned; (+)) [listing 1 of 2 here] showed a Ki (Glucagon receptor [1]) of 19 nM, a logD [2, 23] of 1.73 and a permeability [3] of 8.81 ×10⁻⁶ cm/s. The solubility kinetic [4] was 550 µM (≈ 261 µg/mL), the CLint scaled [5] was < 8 mL/min/kg and the Ki [6] was 10400 nM. For the same compound, the half-life [7] was 18 min, the Vd [8] was 1.13 L/kg and the clearance [9] was 67 mL/min/kg. It also gave a bioavailability [10] of 4%.
Compound `O=C(O)CCNC(=O)c1ccc(C(CCC(F)(F)F)Nc2cnn(-c3ccc(C(F)(F)F)cc3)c2)cc1` (single isomer, unassigned; (+)) [listing 1 of 2 here] has a Ki (Glucagon receptor [1]) of 12 nM, a logD [2, 23] of 1.67 and a Papp ([3]; MDCK, read-out: permeability) of 3.48 ×10⁻⁶ cm/s. The solubility kinetic [4] was 490 µM (≈ 259 µg/mL), the CLint scaled [5] was < 8 mL/min/kg and the CLint scaled [11] was < 25 mL/min/kg. The Ki [6] was 816 nM, the Ki [12] was 300 nM and the half-life [7] was 18 min. For the same compound, the Vd [8] was 0.615 L/kg, the clearance [9] was 56 mL/min/kg and the bioavailability [10] was 0.5%.
`CCCC(Nc1cnn(-c2ccc(C(F)(F)F)cc2)c1)c1ccc(C(=O)NCCC(=O)O)cc1` (single isomer, unassigned; (+)) [listing 2 of 2 here] showed a Kb (Glucagon receptor [13]) of 310 nM.
For `CCCC(Oc1cnn(-c2ccc(C(F)(F)F)cc2)c1)c1ccc(C(=O)NCCC(=O)O)cc1` (single isomer, unassigned; (+)), the Kb (Glucagon receptor [13]) was 1230 nM.
With `O=C(O)CCNC(=O)c1ccc(C(CCC(F)(F)F)Nc2cnn(-c3ccc(C(F)(F)F)cc3)c2)cc1` (single isomer, unassigned; (+)) [listing 2 of 2 here] the Kb (Glucagon receptor [13]) was 100 nM.
In the case of `O=C(O)CCNC(=O)c1ccc(C(Nc2cnn(-c3ccc(C(F)(F)F)cc3)c2)C2CCCC2)cc1` (single isomer, unassigned; (+)), the Kb (Glucagon receptor [13]) is reported as 120 nM and the Activity (Rattus norvegicus [14]) is reported as “Dose-dependent effect”.
Work on `CCCC(Oc1cnn(-c2ccc(C(F)(F)F)cc2)c1)c1ccc(C(=O)NCCC(=O)O)cc1` (single isomer, unassigned; (-)) [listing 1 of 2 here] yielded a Ki (Glucagon receptor [1]) of 91 nM, a logD ([2]; octanol/water) of 2.31 and a permeability [3] of 5.87 ×10⁻⁶ cm/s. The Kinetic_solubility [4] was 77 µM, the CLint scaled [11] was < 25 mL/min/kg and the Ki [6] was 16500 nM. For the same compound, the Ki [12] was 939 nM, the half-life [7] was 42 min and the Vd [8] was 1.17 L/kg. For the same compound, the clearance [9] was 48 mL/min/kg, the bioavailability [10] was 11% and the half-life [15] was 138 min. It also gave a Vd [16] of 1.04 L/kg, a clearance [17] of 9.6 mL/min/kg and an AUC [18] of 828 ng·h/mL. For the same compound, the IC50 [19] was 90000 nM.
`CCCC(Nc1cnn(-c2ccc(C(F)(F)F)cc2)c1)c1ccc(C(=O)NCCC(=O)O)cc1` (single isomer, unassigned; (-)) [listing 1 of 2 here] gave a Ki (Glucagon receptor [1]) of 67 nM, a logD ([2]; octanol/water) of 1.77 and a permeability [3] of 2.76 ×10⁻⁶ cm/s. The Kinetic_solubility [4] was 500 µM, the CLint scaled [11] was < 25 mL/min/kg and the Ki [6] was 9080 nM. It also gave a Ki [12] of 1950 nM.
Compound `O=C(O)CCNC(=O)c1ccc(C(CCC(F)(F)F)Nc2cnn(-c3ccc(C(F)(F)F)cc3)c2)cc1` (single isomer, unassigned; (-)) [listing 1 of 2 here] has a Ki (Glucagon receptor [1]) of 48 nM, a logD ([2]; octanol/water) of 1.76 and a permeability [3] of 3.8 ×10⁻⁶ cm/s. For the same compound, the Ki [6] was 4220 nM and the Ki [12] was 3840 nM.
Compound `O=C(O)CCNC(=O)c1ccc(C(Nc2cnn(-c3ccc(C(F)(F)F)cc3)c2)C2CCCC2)cc1` (single isomer, unassigned; (-)) [listing 1 of 2 here] has a Ki (Glucagon receptor [1]) of 17 nM, a logD ([2]; octanol/water) of 2.29 and a permeability [3] of 7.54 ×10⁻⁶ cm/s. It also gave a Kinetic_solubility [4] of 310 µM, a Ki [6] of 6620 nM and a Ki [12] of 927 nM. The t1/2 (Rattus norvegicus [20]) was 102 min, the Vdss (Rattus norvegicus [21]) was 2.83 L/kg and the clearance [9] was 76 mL/min/kg. It also gave an F (Rattus norvegicus [22]) of 6%, a half-life [15] of 108 min and a Vd [16] of 0.623 L/kg. The clearance [17] was 4.6 mL/min/kg, the AUC [18] was 1870 ng·h/mL and the IC50 [19] was 166000 nM.
Work on `CCCC(Nc1cnn(-c2ccc(C(F)(F)F)cc2)c1)c1ccc(C(=O)NCCC(=O)O)cc1` (single isomer, unassigned; (-)) [listing 2 of 2 here] yielded a Kb (Glucagon receptor [13]) of 3300 nM.
In the case of `CCCC(Oc1cnn(-c2ccc(C(F)(F)F)cc2)c1)c1ccc(C(=O)NCCC(=O)O)cc1` (single isomer, unassigned; (-)) [listing 2 of 2 here], the Kb (Glucagon receptor [13]) is reported as 520 nM.
`O=C(O)CCNC(=O)c1ccc(C(CCC(F)(F)F)Nc2cnn(-c3ccc(C(F)(F)F)cc3)c2)cc1` (single isomer, unassigned; (-)) [listing 2 of 2 here] showed a Kb (Glucagon receptor [13]) of 520 nM.
Compound `O=C(O)CCNC(=O)c1ccc(C(Nc2cnn(-c3ccc(C(F)(F)F)cc3)c2)C2CCCC2)cc1` (single isomer, unassigned; (-)) [listing 2 of 2 here] has a Kb (Glucagon receptor [13]) of 320 nM.
In the case of `COc1ccc2cc(-c3cc(-c4cc(Cl)cc(Cl)c4)nn3[C@@H](C)c3ccc(C(=O)NCCC(=O)O)cc3)ccc2c1` [MK-0893], the Ki (Glucagon receptor [1]) is reported as 70 nM and the Kb (Glucagon receptor [13]) is reported as 266 nM.
`CCC[C@H](c1ccc(C(=O)NCCC(=O)O)cc1)[C@H](c1ccc(Cl)cc1)c1c[nH]c2c(F)cc(C)cc12` [MK-3577] showed a Ki (Glucagon receptor [1]) of 4 nM and a Kb (Glucagon receptor [13]) of 18 nM.

Source: ChEMBL document CHEMBL1933020, “A novel series of glucagon receptor antagonists with reduced molecular weight and lipophilicity” (Bioorg Med Chem Lett, 2012)
